Measurements as given in ChEMBL document CHEMBL1152539, “Synthesis and evaluation of bioactive naphthoquinones from the Brazilian medicinal plant, Tabebuia avellanedae” (Bioorg Med Chem, 2009).

Legend:
Hepatocyte = test: Antiproliferative activity against human hepatocytes after 72 hrs by trypan blue exclusion assay; format: cell-based
Procedure, shortened: (§1)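 Cells were kept in DMEM with 10% fetal serum and exposed to four concentrations of compound for 72 h at 37 °C in humidified 5% CO₂. They were then stained with 0.25% trypan blue for 20 min, and viable cells were counted by light microscopy. IC₅₀ was derived from separate experiments run in triplicate.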

[1] = Antiproliferative activity against human skin fibroblast after 72 hrs by trypan blue exclusion assay; format: cell-based; procedure, shortened: as §1
[2] = Antiproliferative activity against human Hs888Lu cells after 72 hrs by trypan blue exclusion assay; format: cell-based; procedure, shortened: as §1
[3] = Antiproliferative activity against human MPC5 cells after 72 hrs by trypan blue exclusion assay; format: cell-based; conditions: MPC-5, 72 h; procedure, shortened: as §1
[4] = Antiproliferative activity against human SVCT-M12 cells after 72 hrs by trypan blue exclusion assay; format: cell-based; conditions: SVCT-M12, 72 h; procedure, shortened: as §1
[5] = Cytotoxicity against human Raji cells assessed as cell viability at 1000 molar ratio after 48 hrs by trypan blue staining; format: cell-based; conditions: read-out: Activity
Procedure, shortened: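 Raji cells were exposed for 48 h at 37 °C to n-butyric acid (4 mM), TPA (32 pmol) and test compound, as in the EBV-EA induction setup. Viability of the treated cells was then measured by trypan blue staining.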

Raji [6] = test: Inhibition of 12-O-tetradecanoylphorbol-13-acetate-induced EBV-early antigen activation in human Raji cells assessed as EA induction at 1000 molar ratio after 48 hrs by immunofluorescence technique relative to 12-O-tetradecanoylphorbol-13-acetate; format: cell-based; conditions: human gammaherpesvirus 4
Procedure, shortened: (§2)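 Raji cells were incubated for 48 h at 37 °C in medium with n-butyric acid (4 mM), TPA (32 pmol) and graded amounts of test compound. Smears were stained for EBV-EA by indirect immunofluorescence, and positive cells were counted among at least 500 cells. Assays were run in triplicate. Activity was expressed relative to the n-butyric acid plus TPA control, set as 100%.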

[7] = Anticancer activity against DMBA/TPA-induced skin cancer in mouse assessed as number of papillomas per mouse at 85 nmol administered before TPA challenge measured after 20 weeks; format: functional
Procedure, shortened: (§3)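 Mouse two-stage skin model: DMBA 390 nmol in 0.1 mL acetone applied topically by pipet. One week later, the same skin site was painted with test compound (85 nmol in acetone) or acetone alone, 60 min before TPA (1.7 nmol). Tumor response was scored as the average number of papillomas per mouse and the percentage of mice bearing papillomas.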

[8] = Cytotoxicity against human Raji cells assessed as cell viability at 500 molar ratio after 48 hrs by trypan blue staining; format: cell-based; conditions: read-out: Activity
Procedure, shortened: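 Raji cells incubated 48 h at 37 °C in medium containing n-butyric acid (4 mM), TPA (32 pmol) and various amounts of test compound, as part of the EBV-EA activation inhibition assay. Viability of the treated cells was then assayed by trypan blue staining.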

Raji [9] = test: Inhibition of 12-O-tetradecanoylphorbol-13-acetate-induced EBV-early antigen activation in human Raji cells assessed as EA induction at 10 molar ratio after 48 hrs by immunofluorescence technique relative to 12-O-tetradecanoylphorbol-13-acetate; format: cell-based; design: scale not given: the % may be the effect or the level left; conditions: human gammaherpesvirus 4; procedure, shortened: as §2
[10] = Anticancer activity against DMBA/TPA-induced skin cancer in mouse assessed as incidence of papilloma at 85 nmol administered before TPA challenge measured after 15 weeks; format: functional; procedure, shortened: as §3
[11] = Anticancer activity against DMBA/TPA-induced skin cancer in mouse assessed as incidence of papilloma at 85 nmol administered before TPA challenge measured after 20 weeks; format: functional; procedure, shortened: as §3
[12] = Inhibition of 12-O-tetradecanoylphorbol-13-acetate-induced EBV-early antigen activation in human Raji cells after 48 hrs by immunofluorescence technique; format: cell-based, human gammaherpesvirus 4; procedure, shortened: as §2
Raji [13] = test: Inhibition of 12-O-tetradecanoylphorbol-13-acetate-induced EBV-early antigen activation in human Raji cells assessed as EA induction at 100 molar ratio after 48 hrs by immunofluorescence technique relative to 12-O-tetradecanoylphorbol-13-acetate; format: cell-based; design: scale not given: the % may be the effect or the level left; conditions: human gammaherpesvirus 4; procedure, shortened: as §2
Raji [14] = test: Inhibition of 12-O-tetradecanoylphorbol-13-acetate-induced EBV-early antigen activation in human Raji cells assessed as EA induction at 500 molar ratio after 48 hrs by immunofluorescence technique relative to 12-O-tetradecanoylphorbol-13-acetate; format: cell-based; design: scale not given: the % may be the effect or the level left; conditions: human gammaherpesvirus 4; procedure, shortened: as §2
[15] = Anticancer activity against DMBA/TPA-induced skin cancer in mouse assessed as incidence of papilloma at 85 nmol administered before TPA challenge measured after 10 weeks; format: functional; procedure, shortened: as §3

Row | IC50 [12] [mol ratio/32 pmol TPA] | Structure (SMILES) | EC50 (Hepatocyte) [µM] | EC50 [1] [µM] | EC50 [2] [µM] | EC50 [3] [µM] | EC50 [4] [µM] | viability at 48 h, 1000 molar ratio [5] [%] | EA induction relative to TPA control (Raji [6]) [%] | Activity [7] | viability at 48 h, 500 molar ratio [8] [%] | Activity (Raji [9]) [%] | Activity [10] [%] | Activity [11] [%] | Activity (Raji [13]) [%] | Activity (Raji [14]) [%] | Activity [15] [%]
1 | – | CO[C@@]12[C@H](COC(N)=O)C3=C(C(=O)C(C)=C(N)C3=O)N1C[C@@H]1N[C@@H]12 [MITOMYCIN] | 1.46 | 0.93 | 0.56 | 2.1 | 0.96 | – | – | – | – | – | – | – | – | – | –
2 | 34.9 | CC(O)c1cc2c(o1)C(=O)c1cccc(O)c1C2=O (racemic) | 89.3 | 45.4 | – | – | – | 60 | 0 | 3.9 | 70 | 52.9 | 47 | 67 | 20.7 | 6.2 | 7
